Source: ChEMBL document CHEMBL1122853, “New bicyclic antidepressant agent. Synthesis and activity of napactadine and related compounds” (J Med Chem, 1985)
Activity calls are given as the source filed them. The rule behind the calls is not given here.

Columns and labels:
Mus musculus [1] = test: Effective dose required to prevent reserpine ptosis in mice administered po; type: functional
Procedure, shortened: (§1)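 Male Swiss-Webster or Harlan ICR mice, five per dose. Drug in saline given po or ip per line. Reserpine 2.5 mg/kg ip 30 min later. Complete absence of ptosis at 45 min after reserpine scored as positive. ED50 by Litchfield-Wilcoxon or Horn method, with 95% confidence intervals.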

[2] = Therapeutic index administered perorally in mouse; type: organism-based; details: in vivo, po, read-out: Therapeutic index
Procedure, shortened: (§2)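 Index from mouse LD50 over reserpine-ptosis ED50 by the same route. […] Deaths recorded at 1 and 24 h; Litchfield-Wilcoxon calculation.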

Mus musculus [3] = test: (§3) Effective dose required to potentiate yohimbine hydrochloride induced lethality in mice, administered intraperitoneally; type: organism-based; details: in vivo, ip
Procedure, shortened: (§4)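 Male Swiss-Webster or Swiss ND/4 mice, 20-24 g, randomized into groups of 10 and housed five per cage. Test drug in saline given ip, with a saline control group. Yohimbine hydrochloride 20 mg/kg sc was given 30 min later, and mice were then reaggregated.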

[4] = Lethal dose in mouse p.o.; type: toxicity, organism-based; details: in vivo, po
Mus musculus [5] = test: Electrical shock aggression was evaluated in mice, administered intraperitoneally; type: functional; details: ip
Procedure, shortened: (§5)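 Pairs of mice placed under an inverted 1000 cm3 beaker and shocked through the floor grid (3 mA, 3 Hz) for 2 min. Drug given ip 30 min before testing; scored all-or-none against a saline group. Fighting counted as inhibited when mean attacks fell 1.5 SD below the vehicle mean.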

Mus musculus [6] = test: Effective dose required to prevent reserpine ptosis in mice, administered intraperitoneally; type: functional; details: ip; procedure, shortened: as §1
[7] = Lethal dose in mouse i.p.; type: toxicity, organism-based; details: in vivo, ip
Procedure, shortened: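 Male Swiss-Webster albino mice, 20-24 g, in groups of five. Each group received one dose ip in saline (prepared 30 min before injection) at 10 mL/kg. Mice were held singly for about 5 h, then housed together with food and water. Deaths were counted at 1 and 24 h. LD50 by Litchfield-Wilcoxon.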

[8] = Therapeutic index administered intraperitoneally in mouse; type: organism-based; details: in vivo, ip, read-out: Therapeutic index; procedure, shortened: as §2
Mus musculus [9] = test: Effective dose required to prevent reserpine ptosis in mice, administered orally(po); type: functional; procedure, shortened: as §1
Mus musculus [10] = test: Effective dose required to prevent reserpine ptosis in mice, administered (po)orally; type: functional; procedure, shortened: as §1
Mus musculus [11] = test: as §3; type: functional; details: ip; procedure, shortened: as §4
Mus musculus [12] = test: Electrical shock aggression was evaluated in mice, administered intraperitoneally; NA means no aggression blockade at 46.4 mg/kg; type: functional, organism-based; set-up: dose 46.4 mg/kg; procedure, shortened: as §5
Mus musculus [13] = test: Effective dose required to prevent reserpine ptosis in mice, administered orally; NA=Not active at 100 mg/kg; type: functional, organism-based; set-up: dose 100 mg/kg; procedure, shortened: as §1
Mus musculus [14] = test: Effective dose required to prevent reserpine ptosis in mice, administered intraperitoneally.; type: functional, organism-based; procedure, shortened: as §1
Mus musculus [15] = test: Effective dose required to prevent reserpine ptosis in mice, administered orally; type: functional; details: po; procedure, shortened: as §1
Mus musculus [16] = test: Effective dose required to prevent reserpine ptosis in mice, administered intraperitoneally; NA=Not active at 46 mg/Kg; type: functional, organism-based; procedure, shortened: as §1
Mus musculus [17] = test: Effective dose required to prevent reserpine ptosis in mice, administered orally(po); NA=Not active at 100 mg/kg; type: functional, organism-based; set-up: dose 100 mg/kg; procedure, shortened: as §1
Mus musculus [18] = test: Effective dose required to prevent reserpine ptosis in mice administered intraperitoneally; type: functional; details: ip; procedure, shortened: as §1
Mus musculus [19] = test: Effective dose required to prevent reserpine ptosis in mice administered intraperitoneally; NA=Not active; type: functional, organism-based; procedure, shortened: as §1
Mus musculus [20] = test: Effective dose required to potentiate yohimbine hydrochloride induced lethality in mice, administered intraperitoneally; NA=Not active; type: functional, organism-based
Procedure, shortened: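 Male Swiss-Webster or Swiss ND/4 mice, 20-24 g, randomized into groups of 10 and aggregated five per cage. Test drug in saline given ip, with a saline control group. Yohimbine HCl (20 mg/kg, sc) injected 30 min later, then mice reaggregated.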

Mus musculus [21] = test: Effective dose required to prevent reserpine ptosis in mice administered orally; type: functional; details: po; procedure, shortened: as §1
Mus musculus [22] = test: Effective dose required to prevent reserpine ptosis in mice, administered intraperitoneally; NA=Not active at 100 mg/kg; type: functional, organism-based; set-up: dose 100 mg/kg; procedure, shortened: as §1

## C/N=C(/Cc1ccc(Cl)cc1)NC.Cl
Mus musculus [1]
  ED50: 3.4 mg/kg
[2]
  selectivity ratio: 127
Mus musculus [3]
  ED50: 15 mg/kg
[4]
  LD50: 430 mg/kg
Mus musculus [5]
  ED50: 43 mg/kg
Mus musculus [6]
  ED50: 2.3 mg/kg
[7]
  LD50: 69.4 mg/kg
[8]
  selectivity ratio: 30

## Cl.N=C(Cc1ccc2ccccc2c1Cl)N1CCN(c2ccccc2)CC1
Mus musculus [9]
  ED50: 16.2 mg/kg

## CC/N=C(/Cc1ccc(Cl)c(Cl)c1)NCC.Cl
Mus musculus [10]
  ED50: 12.6 mg/kg
[2]
  selectivity ratio: 7
[4]
  LD50: 90 mg/kg
Mus musculus [11]
  ED50: 6 mg/kg
Mus musculus [6]
  ED50: 9.3 mg/kg
Mus musculus [12]
  ED50: inactive
[7]
  LD50: 31.6 mg/kg
[8]
  selectivity ratio: 3

## Cc1ccc(C/N=C(/N)Cc2ccc3ccccc3c2)c(C)c1
Mus musculus [13]
  ED50: inactive

## Cl.N=C(Cc1ccc2ccccc2c1Cl)N1CCC(O)(c2ccccc2)CC1
Mus musculus [9]
  ED50: 24.5 mg/kg

## CC/N=C(/Cc1c(Cl)ccc(Cl)c1Cl)NCC
Mus musculus [14]
  ED50: inactive

## CC/N=C(/Cc1ccc2ccccc2c1)NCC.Cl
Mus musculus [11]
  ED50: 19.6 mg/kg
Mus musculus [6]
  ED50: 19.6 mg/kg
Mus musculus [9]
  ED50: 31 mg/kg

## Cl.N=C(Cc1ccc2ccccc2c1Cl)N1CCC(O)(c2ccc(Cl)cc2)CC1
Mus musculus [9]
  ED50: 10.8 mg/kg

## C/N=C(/Cc1ccc(-c2ccccc2)cc1)NC
Mus musculus [14]
  ED50: inactive

## Cl.N=C(Cc1ccc2ccccc2c1)N1CCC(c2ccccc2)CC1
Mus musculus [15]
  ED50: 14.7 mg/kg

## Cl.N=C(Cc1ccc2ccccc2c1Cl)N1CCN(c2cccc(Cl)c2)CC1
Mus musculus [9]
  ED50: 16.2 mg/kg

## Cl.N=C(Cc1ccc2ccccc2c1)N1CCOCC1
Mus musculus [10]
  ED50: 17.1 mg/kg

## C/N=C(/Cc1ccc(C)cc1)NC
Mus musculus [14]
  ED50: inactive

## CNC(=N)Cc1ccc2ccccc2c1.Cc1ccc(S(=O)(=O)O)cc1.Cl
Mus musculus [9]
  ED50: 22.5 mg/kg

## CC/N=C(/Cc1cc(Cl)c(Cl)cc1Cl)NCC
Mus musculus [16]
  ED50: inactive

## C/N=C(/Cc1ccc2cc(O)ccc2c1)NC.Cl
Mus musculus [10]
  ED50: 23.7 mg/kg

## N=C(Cc1ccc2ccccc2c1)N1CCN(c2ccccc2)CC1
Mus musculus [17]
  ED50: inactive

## C/N=C(/COc1ccccc1)NC.Cl
Mus musculus [11]
  ED50: 2.2 mg/kg
Mus musculus [18]
  ED50: 1.1 mg/kg

## CCC/N=C(/COc1ccccc1)NCCC
Mus musculus [19]
  ED50: inactive

## CC/N=C(/Cc1cccc2ccccc12)NCC
Mus musculus [14]
  ED50: inactive

## C/N=C(/Cc1ccc2cc(OC)ccc2c1)NC.Cl
Mus musculus [20]
  ED50: inactive
Mus musculus [6]
  ED50: 19 mg/kg
Mus musculus [15]
  ED50: 23.7 mg/kg

## CC/N=C(/Cc1cccc(C(F)(F)F)c1)NCC.Cl
Mus musculus [11]
  ED50: 12.8 mg/kg
Mus musculus [6]
  ED50: 5.1 mg/kg

## N=C(Cc1ccc2ccccc2c1Cl)N1CCN(C(c2ccccc2)c2ccccc2)CC1
Mus musculus [17]
  ED50: inactive

## C/N=C(/Cc1ccc(OC)c(OC)c1)NC
Mus musculus [14]
  ED50: inactive

## CN(C)CCCN1c2ccccc2CCc2ccccc21 [IMIPRAMINE]
Mus musculus [10]
  ED50: 14 mg/kg
Mus musculus [11]
  ED50: 0.7 mg/kg
Mus musculus [5]
  ED50: 23 mg/kg
Mus musculus [6]
  ED50: 13 mg/kg

## COc1ccc2cc(CC(=N)N3CCC(c4ccccc4)CC3)ccc2c1
Mus musculus [17]
  ED50: inactive

## CC/N=C(/Cc1ccc(Cl)cc1Cl)NCC
Mus musculus [14]
  ED50: inactive

## CC/N=C(/Cc1ccc(Br)cc1)NCC.Cl
Mus musculus [11]
  ED50: 2.7 mg/kg
Mus musculus [6]
  ED50: 2.8 mg/kg

## N=C(Cc1ccc2ccccc2c1Cl)N1CCN(Cc2ccccc2)CC1
Mus musculus [17]
  ED50: inactive

## C/N=C(/Cc1ccc2cc(C)ccc2c1)NC.Cl
Mus musculus [20]
  ED50: inactive
Mus musculus [6]
  ED50: 19.6 mg/kg
Mus musculus [15]
  ED50: 31.6 mg/kg

## CC1CN(C(=N)Cc2ccc3ccccc3c2)CC(C)O1.Cl (configuration not stated)
Mus musculus [10]
  ED50: 28.7 mg/kg

## Cl.N=C(Cc1ccc2ccccc2c1)N1CCCCCC1
Mus musculus [21]
  ED50: 11 mg/kg

## C/N=C(/Cc1ccc2ccccc2c1)NC.Cl [NAPACTADINE HYDROCHLORIDE]
[2]
  selectivity ratio: 34
[4]
  LD50: 584 mg/kg
Mus musculus [11]
  ED50: 0.8 mg/kg
Mus musculus [5]
  ED50: 12.6 mg/kg
Mus musculus [6]
  ED50: 12.6 mg/kg
[7]
  LD50: 68.1 mg/kg
[8]
  selectivity ratio: 5
Mus musculus [9]
  ED50: 17.1 mg/kg

## CC/N=C(/Cc1ccc2cc(C)ccc2c1)NCC
Mus musculus [22]
  ED50: inactive
